In ChEMBL document CHEMBL1138500 (J Med Chem, 2009):
Changes are numbered by the printed parent chain.

Experiments:
[1] = system: HL-60; test: Cytotoxicity against human HL60 cells assessed as dead cells at 100 uM after 3 days by propidium iodide staining based flow cytometry; format: cell-based; details: hl-60, 72 h
In short: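 HL60 cells exposed to compound at 100 µM for 3 days; cytotoxicity reported as percentage of dead cells.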

[2] = system: T1, Lysosomal acid glucosylceramidase (Homo sapiens), P04062 [N409S]; test: Activation of beta-glucocerebrosidase N370S mutant in Goucher lymphoblasts at 50 uM after 3 days relative to control
T1 sequence (whole entry): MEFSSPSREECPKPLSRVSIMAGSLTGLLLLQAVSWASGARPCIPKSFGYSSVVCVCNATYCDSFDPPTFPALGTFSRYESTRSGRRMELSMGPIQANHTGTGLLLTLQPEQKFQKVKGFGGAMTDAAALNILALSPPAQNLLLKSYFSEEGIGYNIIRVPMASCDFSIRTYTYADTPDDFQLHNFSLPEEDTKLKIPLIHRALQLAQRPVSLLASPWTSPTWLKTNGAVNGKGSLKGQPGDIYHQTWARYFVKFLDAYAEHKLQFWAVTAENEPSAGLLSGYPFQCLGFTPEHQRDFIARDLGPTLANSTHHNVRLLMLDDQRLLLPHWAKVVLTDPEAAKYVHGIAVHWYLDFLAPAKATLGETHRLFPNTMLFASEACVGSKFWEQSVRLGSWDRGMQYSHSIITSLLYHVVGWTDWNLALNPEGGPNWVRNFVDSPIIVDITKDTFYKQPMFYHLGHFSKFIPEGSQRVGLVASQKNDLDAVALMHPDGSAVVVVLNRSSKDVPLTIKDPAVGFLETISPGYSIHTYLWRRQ

[3] = molecular target: T2, Lysosomal acid glucosylceramidase (Homo sapiens, UniProt P04062); test: Inhibition of human placental beta-glucocerebrosidase
T2 sequence (P04062 whole entry): T1 sequence (whole entry) with S409N

| fold change (FC) [2] | IC50 [3] | SMILES | Activity [1] |
| --- | --- | --- | --- |
| 1.8 | > 500 µM | O=C1[C@@H](O)[C@H](O)[C@@H](O)CN1CCCCCCO | 3.44% |
| 3.9 | 253 µM | CCCN(CCC)CCN1C[C@@H](O)[C@@H](O)[C@H](O)C1=O | 3.45% |
| 1.3 | > 500 µM | CC(=O)NC1CN(CCCCCCO)C(=O)C(O)[C@@H]1O (single isomer, unassigned) | 2.9% |
| 2 | 295 µM | CCCCCCCCCCN1C[C@H](O)[C@@H](O)[C@H](O)C1=O | 11.2% |
| – | > 500 µM | CCCCCCCCCCN1CC(NC(C)=O)[C@@H](O)C(O)C1=O (single isomer, unassigned) | 7.58% |
| 3.6 | 127 µM | CCCOCCCCCCN1C[C@@H](O)[C@@H](O)[C@H](O)C1=O | 4.33% |
| 2 | 102 µM | CCCCCCCCCN1C[C@@H](O)[C@@H](O)[C@H](O)C1=O | 4.71% |
| – | > 500 µM | CCCCN1C[C@@H](O)[C@@H](O)[C@H](O)C1=O | 2.78% |
| – | > 500 µM | O=C1[C@@H](O)[C@H](O)[C@H](O)CN1CCO | 2.95% |
| 2.9 | 463 µM | CCCCCCCCCCN1C[C@@H](O)[C@@H](O)[C@@H](O)C1=O | 10.22% |
| 1.5 | 285 µM | CCCCCCCCCCN1C[C@@H](O)[C@@H](O)C1=O | 6.69% |
| 3.8 | > 500 µM | CCCOCCN1C[C@@H](O)[C@@H](O)[C@H](O)C1=O | 2.39% |

The next lines start with the molecule.

| SMILES | fold change (FC) [2] | IC50 [3] | Activity [1] |
| --- | --- | --- | --- |
| O=C1[C@@H](O)[C@H](O)[C@H](O)CN1CCCCCCO | 4.1 | > 500 µM | 3.75% |
| CCCCN1C[C@H](O)[C@@H](O)[C@H](O)[C@H]1CO | – | – | 2.69% |
| O=C1[C@@H](O)[C@H](O)[C@H](O)CN1Cc1ccccc1 | 3.4 | > 500 µM | 3.46% |
| CCCCCCCCN1C[C@@H](O)[C@@H](O)[C@H](O)C1=O | 6.2 | 175 µM | 3.51% |
| O=C1[C@H](O)[C@H](O)CN1CCCCCCO | 1.8 | > 500 µM | 3.57% |
| O=C1NC[C@@H](O)[C@@H](O)[C@@H]1O | – | > 500 µM | 2.77% |
| CCCCCCCCN1C[C@@H](O)C(O)[C@H](O)C1 | – | > 500 µM | 3.55% |
| O=C1[C@H](O)[C@H](O)[C@H](O)CN1CCCCCCO | 2.5 | > 500 µM | 3.23% |
| CCCCCCCCCCN1C[C@@H](O)[C@@H](O)[C@H](O)C1=O | 2.1 | 46 µM | 5.19% |
